Test results reported in article PMC5352298 (Pharmacological research, 2016).
Where two headings read alike, the source gives them in different places.

Tests used:
[1] = tested on: mice (acetic-acid induced abdominal constriction); details: cited from earlier work
[2] = tested on: mice (carrageenan induced paw edema); experiment: Carrageenan induced paw edema; assay type: in vivo, mouse
Procedure, shortened: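 Male CF-1 mice (20–35 g), n=5 per group. Test compound, ibuprofen (100 mg/kg, positive control) or MC vehicle given i.p. 2 h before intraplantar 25 μl λ-carrageenan; an MC/saline group also included. Both paws measured by caliper at baseline and 0.5, 1, 2, 3, 4, 6, 8 and 24 h. % edema = thickness/baseline. Mean ± s.e.m.; Tukey test.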

rats with SNL neuropathy [3] = experiment: Spinal nerve ligation; assay type: in vivo; details: rat
Procedure, shortened: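 Rats with pre-surgery threshold >15 g underwent L5–L6 spinal nerve ligation under ketamine/xylazine. Test compound at 40, 60 or 80 mg/kg i.p., MC vehicle, or MTMCD positive control, given 7, 14 and 21 days post-surgery. Latin-square design; experimenter blinded. Nine von Frey filaments (0.6–26 g); protected = no response to 15 g. TPE = earliest time of highest mean threshold.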

[4] = Pharmacokinetic study in mice; assay type: in vivo, mouse; details: 80 mg/kg i.p.
Procedure, shortened: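 Mice dosed 80 mg/kg i.p. (suspension in 0.5% MC), 4 per time point. Aortic blood collected after sacrifice at 0.25, 0.5, 1, 1.5, 2, 2.5 and 4 h. Heparinised plasma (3000g, 10 min) stored at −80°C. Chloroform extraction with N-methyl VCD internal standard, then GC/MS. Non-compartmental analysis: Cmax observed; CL/F = Dose/AUC; V/F = CL/F ÷ terminal slope.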

[5] = tested on: mice (carrageenan induced heat hyperalgesia); experiment: Carrageenan test, heat hyperalgesia; assay type: in vivo, mouse; details: for paw thickness an hour following administration: carrageenan injected paw
Procedure, shortened: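 Mice acclimated 1 h on a 30°C plate, then 25 μl carrageenan (20 mg/ml in saline) s.c. into left hind plantar paw. Test compound (10–70 mg/kg), VPA (100 mg/kg) or 0.5% MC given i.p. 15 min before testing at 3 h; Sal/MC and Carr/MC controls; blinded. Radiant heat (35% intensity): flinch latency, mean of two readings 5 min apart, ipsilateral minus contralateral.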

[6] = rats, 60 mg/kg, multisol solution, previous study; cited from earlier work
[7] = tested on: mice (acetic-acid induced abdominal constriction); experiment: Acetic acid-induced abdominal constriction; assay type: in vivo, mouse; details: for protective index (PI), writhing test: TD50 vs ED50
[8] = tested on: mice (formalin-induced paw licking); experiment: Formalin test; assay type: in vivo, mouse; details: for reduction of licking-time AUC vs control, acute phase: acute phase 0–10 min; for reduction of licking-time AUC vs control, inflammatory phase: inflammatory phase 10–40 min; for ID50 (dose reducing the nociceptive response by 50% compared to control), acute phase / ID50 (dose reducing the nociceptive response by 50% compared to control), inflammatory phase: i.p.
rat sciatic nerve = experiment: Sciatic nerve compound action potential; details: 40 Hz
[9] = Pharmacokinetic study in rats; assay type: in vivo, rat; details: 80 mg/kg i.p.
Procedure, shortened: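 Rats given 80 mg/kg i.p. in 0.5% MC, four animals per time point. Cardiac-puncture blood (5 ml) taken at sacrifice at 0.25, 0.5, 1, 1.5, 2 and 4 h. Plasma (3000g, 10 min) held at −80°C, chloroform-extracted with N-methyl VCD internal standard and assayed by GC/MS. Non-compartmental: observed Cmax, CL/F = Dose/AUC, V/F = CL/F divided by terminal slope.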

rats with SNL neuropathy [10] = details: rat, same paradigm; cited from earlier work
mice = details: mouse, in vivo, ip; cited from earlier work
[11] = tested on: mice (formalin-induced paw licking); details: same test; cited from earlier work
[12] = sedation for the first 15 minutes after dosing

For `CC(C)Cc1ccc(C(C)C(=O)O)cc1` (stereo not drawn) [Ibuprofen, reference compound], the “ED50 in the writhing model” value [1] is listed as 33 mg/kg and the “percent paw thickness following carrageenan injection” value ([2]; 100 mg/kg i.p., significant after 4 hours (p<0.05)) is listed as “decreased percent paw thickness”.
In the case of `CNC(=O)CC1C(C)(C)C1(C)C` [MTMCD, N-methyl tetramethylcyclopropyl acetamide, reference compound], the “antiallodynic effect vs MC (positive control)” value (rats with SNL neuropathy [3]; 80 mg/kg i.p.) was “antiallodynic effect significantly different than MC”.
For `CCCC(C(N)=O)C(C)CC` (stereo not drawn) [SPD, sec-Butylpropylacetamide], the CL/F [4] was 28.3 mL/min/kg, the “peak plasma concentration (Cmax)” value [4] was 77.2 µg/mL and the volume of distribution [4] was 0.9 L/kg. For the same compound, the signs of toxicity [4, 12] was “not associated with any signs of toxicity except sedation”, the “heat hyperalgesia, normalized mean withdrawal time vs Carr/MC” value ([5]; 70 mg/kg i.p.) was “statistically different from the Carr/MC group” and the “paw thickness an hour following administration” value [5] was “Neither SPD nor VPA decreased paw thickness”. The “ED50 in the carrageenan model (heat hyperalgesia)” value ([5]; i.p., at TPE, 95% CI 29.3–110) was 49 mg/kg, the CL/F [6] was 1.9 and the “protective index (PI), writhing test” value [7] was 2.2. For the same compound, the “mean number of writhes” value ([7]; mice, 30, 50 and 70 mg/kg i.p., p<0.001) was “significantly reduced”, the “dose of maximum efficacy in the writhing test” value ([7]; mice, i.p.) was 30 mg/kg and the “ED50 in the writhing test” value ([7]; mice, i.p., 95% CI 24.3–67 mg/kg (SPD), 18–61mg/kg (VPA)) was 40 mg/kg. The “tactile allodynia compared to control” value (rats with SNL neuropathy [3]; 60 and 80 mg/kg i.p., p<0.05) was “significantly reduced tactile allodynia”, the “time to peak antiallodynic effect (TPE)” value (rats with SNL neuropathy [3]; i.p.) was 60 min and the “ED50 (antiallodynic, SNL model)” value (rats with SNL neuropathy [3]; i.p., at TPE (60 min), 95% CI of 9–61 mg/kg) was 49 mg/kg. For the same compound, the “potency (effective dose) in the formalin test” value (from here on “potency (effective dose)”) ([8]; mice) was 70 mg/kg, the “reduction of licking-time AUC vs control, acute phase” value ([8]; mice, 70 mg/kg i.p.) was 55% and the “reduction of licking-time AUC vs control, inflammatory phase” value ([8]; mice, 70 mg/kg i.p.) was 74%. For the same compound, the “ID50 (dose reducing the nociceptive response by 50% compared to control), acute phase” value ([8]; mice) was 39 mg/kg, the “ID50 (dose reducing the nociceptive response by 50% compared to control), inflammatory phase” value ([8]; mice) was 40 mg/kg and the “protective index (PI), formalin test” value ([8]; ratio between ID50 and TD50, TD50 from White et al., 2012) was 2.2. For the same compound, the “ratio between last and first CAP (Δf), phasic stimulation” value (rat sciatic nerve; 3mM, baseline 96.5%) was 96%, the “PAR of the first and last CAP normalized to baseline, phasic stimulation” value (rat sciatic nerve; 3mM, baseline 100%) was 90% and the “percent paw thickness up to 24 hours following carrageenan injection” value ([2]; 70 mg/kg i.p.) was “did not decrease percent paw thickness”. For the same compound, the CL/F [9] was 15 mL/min/kg, the “peak plasma concentration (Cmax)” value [9] was 66.2 µg/mL and the volume of distribution [9] was 1.1 L/kg. The signs of toxicity [9, 12] was “not associated with any signs of toxicity except sedation”.
In the case of `CCCC(CCC)C(=O)O` [VPA, valproic acid, reference compound], the “ED50 (antiallodynic, SNL model)” value (rats with SNL neuropathy [10]) is listed as 269 mg/kg, the “heat hyperalgesia vs Carr/MC” value ([5]; 100 mg/kg i.p.) is listed as “not able to reduce heat hyperalgesia” and the “paw thickness an hour following administration” value [5] is listed as “Neither SPD nor VPA decreased paw thickness”. The TD50 (mice) was 391 mg/kg, the ED50 ([7]; Mus musculus, ip, read-out: ED50 in the writhing test) was 44 mg/kg and the “protective index (PI), writhing test” value [7] was 8.8. For the same compound, the number of writhes ([7]; mice, 50 and 100 mg/kg i.p.) was “significantly reduced the number of writhes”, the licking time ([8]; mice, 70 mg/kg i.p.) was “unable to reduce the licking time significantly” and the licking time ([8]; mice, 100 mg/kg i.p.) was “showed reduction in only one of the two phases evaluated”. The “reduction of licking-time AUC vs control, acute phase” value ([8]; mice, 300 mg/kg i.p.) was 46%, the “reduction of licking-time AUC vs control, inflammatory phase” value ([8]; mice, 300 mg/kg i.p.) was 75% and the “ID50 (dose reducing the nociceptive response by 50% compared to control), acute phase” value ([8]; mice) was 136 mg/kg. For the same compound, the “ID50 (dose reducing the nociceptive response by 50% compared to control), inflammatory phase” value ([8]; mice) was 113 mg/kg.
In the case of `CC(=O)Oc1ccccc1C(=O)O` [aspirin], the “ED50 in the writhing model” value [1] is listed as 82 to 228 mg/kg.
In the case of `COc1ccc2c3c1O[C@H]1[C@@H](O)C=C[C@H]4[C@@H](C2)N(C)CC[C@@]341` [codeine], the “potency (effective dose)” value [11] is given as 25 to 50 mg/kg.
In the case of `NCC1(CC(=O)O)CCCCC1` [gabapentin], the “ED50 (antiallodynic, SNL model)” value (rats with SNL neuropathy [10]) is given as 32 mg/kg.
With `CCN(CC)CC(=O)Nc1c(C)cccc1C` [lidocaine, Lidocaine, reference compound] the “PAR of the first CAP normalized to baseline, phasic stimulation” value (rat sciatic nerve; 1mM, baseline 100%) was 22.5% and the “PAR of the last CAP normalized to baseline, phasic stimulation” value (rat sciatic nerve; 1mM, baseline 100%) was 14.7%.
In the case of `CN1CC[C@]23c4c5ccc(O)c4O[C@H]2[C@@H](O)C=C[C@H]3[C@H]1C5` [morphine], the “potency (effective dose)” value [11] is given as 5 to 10 mg/kg.
In the case of `CN1C(C(=O)Nc2ccccn2)=C(O)c2ccccc2S1(=O)=O` [piroxicam], the “ED50 in the writhing model” value [1] is given as 100 mg/kg.
